Calls of active or inactive are those of the source. The rule behind the calls is not given here.

In series [1] the test system is Mus musculus. Briefly: Anticonvulsant activity in ip dosed albino Carworth Farms No.1 mouse assessed as protection against maximal electroshock-induced seizure after 0.25 hrs. In kind it is functional. The note with it: albino Carworth Farms No.1, ip. An outline of the steps: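 Mouse quantification at the time of peak effect, compound given i.p. in 0.5% methylcellulose. Groups of at least eight mice received varied doses until at least two points fell between 100 and 0% response. ED50 (MES, scMET) and TD50 (rotorod) with 95% CI by probit analysis (Finney). PI = TD50/ED50 MES.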
A general note: In the maximal electroshock model the usual endpoint is tonic extension of the hind limbs.

A short description of series [2]: Neurotoxicity in ip dosed albino Carworth Farms No.1 mouse assessed as motor impairment after 0.25 hrs by rotarod test. It is filed as toxicity, organism-based. The note with it: Carworth Farms No.1 (albino), in vivo. An outline of the steps:
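Mouse quantification at the time of peak effect, compound given i.p. in 0.5% methylcellulose. Groups of at least eight mice received varied doses until at least two points fell between 100 and 0% response. PI = TD50/ED50 MES.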
In general terms: In the rotarod test animals must keep their balance on a rotating rod.

The subject of series [3] is Mus musculus. Briefly: Anticonvulsant activity in ip dosed albino Carworth Farms No.1 mouse assessed as protection against electric-current for 3 secs-induced seizure after 0.25 hrs by 6Hz minimal clonic seizure test. In kind it is functional. The note with it: albino Carworth Farms No.1, ip.
The test system of series [4] is Mus musculus. Briefly: Anticonvulsant activity in ip dosed albino Carworth Farms No.1 mouse assessed as time needs to show peak effect for electric-current for 3 secs-induced seizure after 0.25 hrs by 6Hz minimal clonic seizure test. It is filed as functional.
The test system of series [5] is Rattus norvegicus. Briefly: Anticonvulsant activity in po dosed albino Sprague-Dawley rat assessed as protection against maximal electroshock-induced seizure after 0.25 hrs. In kind it is functional. An outline of the steps: (§1)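 Rats dosed orally, compound in 0.5% methylcellulose. MES at 150 mA, 60 Hz, 0.2 s; scMET with pentylenetetrazole 70 mg/kg s.c. plus 30 min observation; rotorod for toxicity.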

Series [6] in a line: Neurotoxicity in po dosed albino Sprague-Dawley rat assessed as motor impairment after 0.25 hrs by rotarod test. It is filed as toxicity, organism-based. The note with it: in vivo. In short, it runs like this:
as §1

For series [7], the system named is Rattus norvegicus. Briefly: Anticonvulsant activity in po dosed Sprague-Dawley rat assessed as time needs to show peak effect for protection against subcutaneous metrazol-induced seizure after 0.25 hrs. In kind it is functional. An outline of the steps: as §1
For series [8], the system named is Mus musculus. Briefly: Anticonvulsant activity in ip dosed albino Carworth Farms No.1 mouse assessed as time needs to show peak effect for protection against subcutaneous metrazol-induced seizure. It is filed as functional.
Series [9] relates to Mus musculus. Nature of the series: Neurotoxicity in albino Carworth Farms No.1 mouse assessed as motor impairment at 30 mg/kg, ip after 0.5 hrs by rotarod test. In kind it is toxicity, organism-based. The arrangement: dose 30 mg/kg, route intraperitoneal. The note with it: in vivo. An outline of the steps:
(§2)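 Rotorod neurotoxicity in mice at 6 r.p.m. Compound given i.p. (30, 100, 300 mg/kg) in 0.5% methylcellulose; tested at 30 min and 4 h. Impairment is inability to keep equilibrium on the rod for a given time; scored as impaired/tested.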

Series [10] concerns Mus musculus. Briefly: Neurotoxicity in albino Carworth Farms No.1 mouse assessed as motor impairment at 100 mg/kg, ip after 0.5 hrs by rotarod test. It is filed as toxicity, organism-based. The note with it: in vivo. More on the design: dose 100 mg/kg, route intraperitoneal. An outline of the steps: as §2
In series [11] the test system is Mus musculus. Nature of the series: Neurotoxicity in albino Carworth Farms No.1 mouse assessed as motor impairment at 300 mg/kg, ip after 0.5 hrs by rotarod test. It is filed as toxicity, organism-based. More on the design: dose 300 mg/kg, route intraperitoneal. The note with it: in vivo. An outline of the steps:
as §2

Series [12] concerns Mus musculus. Briefly: Toxicity in albino Carworth Farms No.1 mouse assessed as death following tonic extension at 300 mg/kg, ip after 0.5 hrs by rotarod test. It is filed as organism-based. The arrangement: dose 300 mg/kg, route intraperitoneal. The note with it: in vivo. An outline of the steps: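 Mice (18–25 g) were given 30, 100 or 300 mg/kg i.p. in 0.5% (v/v) aqueous methylcellulose. Neurotoxicity was checked on a 6 r.p.m. rotorod 30 min and 4 h after dosing and scored as inability to keep equilibrium. Death following tonic extension and sedation were recorded as observations (number of animals/number tested).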

Series [13] relates to Mus musculus. Nature of the series: Anticonvulsant activity in albino Carworth Farms No.1 mouse assessed as protection against subcutaneous metrazol-induced seizure at 30 mg/kg, ip after 0.5 hrs. It is filed as functional, organism-based. The arrangement: dose 30 mg/kg. In short, it runs like this:
(§3)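 Mouse scMET test. Compound given i.p. (30, 100 or 300 mg/kg) in 0.5% methylcellulose. Pentylenetetrazole 85 mg/kg (CD97) given s.c. at 0.5 or 4 h, then mice observed for 30 min. Protection is absence of clonic spasms; scored as protected/tested.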

In series [14] the test system is Mus musculus. Nature of the series: Anticonvulsant activity in albino Carworth Farms No.1 mouse assessed as protection against subcutaneous metrazol-induced seizure at 30 mg/kg, ip after 4 hrs. It is filed as functional, organism-based. More on the design: dose 30 mg/kg. In short, it runs like this:
as §3

The subject of series [15] is Mus musculus. Nature of the series: Anticonvulsant activity in albino Carworth Farms No.1 mouse assessed as protection against subcutaneous metrazol-induced seizure at 100 mg/kg, ip after 0.5 hrs. It is filed as functional, organism-based. The arrangement: dose 100 mg/kg. An outline of the steps:
as §3

Series [16] deals with Mus musculus. Nature of the series: Anticonvulsant activity in albino Carworth Farms No.1 mouse assessed as protection against subcutaneous metrazol-induced seizure at 100 mg/kg, ip after 4 hrs. In kind it is functional, organism-based. More on the design: dose 100 mg/kg. An outline of the steps:
as §3

The test system of series [17] is Mus musculus. Nature of the series: Anticonvulsant activity in albino Carworth Farms No.1 mouse assessed as protection against subcutaneous metrazol-induced seizure at 300 mg/kg, ip after 0.5 hrs. It is filed as functional, organism-based. The arrangement: dose 300 mg/kg. An outline of the steps: as §3
Series [18] has as its system Mus musculus. Nature of the series: Anticonvulsant activity in albino Carworth Farms No.1 mouse assessed as protection against subcutaneous metrazol-induced seizure at 300 mg/kg, ip after 4 hrs. In kind it is functional, organism-based. More on the design: dose 300 mg/kg. In short, it runs like this:
as §3

Series [19] concerns Mus musculus. Briefly: Toxicity in albino Carworth Farms No.1 mouse subcutaneous metrazol-induced seizure model assessed as myoclonic jerk at 300 mg/kg, ip after 0.5 hrs. It is filed as organism-based. More on the design: dose 300 mg/kg. The note with it: in vivo, sc.
Series [20] has as its system Mus musculus. Nature of the series: Anticonvulsant activity in albino Carworth Farms No.1 mouse assessed as protection against maximal electroshock-induced seizure at 30 mg/kg, ip after 0.5 hrs. It is filed as functional, organism-based. More on the design: dose 30 mg/kg. An outline of the steps:
(§4)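 Mouse MES test with compound given i.p. (30, 100 or 300 mg/kg) in 0.5% methylcellulose; tested at 0.5 and 4 h. Corneal stimulus of 50 mA at 60 Hz for 0.2 s, electrodes primed with 0.5% butacaine in 0.9% NaCl. Protection is abolition of hindlimb tonic extension; scored as protected/tested.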

Series [21] deals with Mus musculus. Briefly: Anticonvulsant activity in albino Carworth Farms No.1 mouse assessed as protection against maximal electroshock-induced seizure at 30 mg/kg, ip after 4 hrs. In kind it is functional, organism-based. The arrangement: dose 30 mg/kg. An outline of the steps: as §4
In series [22] the test system is Mus musculus. Nature of the series: Anticonvulsant activity in albino Carworth Farms No.1 mouse assessed as protection against maximal electroshock-induced seizure at 100 mg/kg, ip after 0.5 hrs. More on the design: dose 100 mg/kg. It is filed as functional, organism-based. In short, it runs like this: as §4
For series [23], the system named is Mus musculus. Briefly: Anticonvulsant activity in albino Carworth Farms No.1 mouse assessed as protection against maximal electroshock-induced seizure at 100 mg/kg, ip after 4 hrs. It is filed as functional, organism-based. The arrangement: dose 100 mg/kg. In short, it runs like this: as §4
For series [24], the system named is Mus musculus. Briefly: Anticonvulsant activity in albino Carworth Farms No.1 mouse assessed as protection against maximal electroshock-induced seizure at 300 mg/kg, ip after 0.5 hrs. It is filed as functional, organism-based. The arrangement: dose 300 mg/kg. An outline of the steps:
as §4

The subject of series [25] is Mus musculus. Nature of the series: Anticonvulsant activity in albino Carworth Farms No.1 mouse assessed as protection against maximal electroshock-induced seizure at 300 mg/kg, ip after 4 hrs. In kind it is functional, organism-based. More on the design: dose 300 mg/kg. An outline of the steps: as §4
Series [26] relates to Mus musculus. Nature of the series: Neurotoxicity in albino Carworth Farms No.1 mouse assessed as motor impairment at 30 mg/kg, ip after 4 hrs by rotarod test. The note with it: in vivo. In kind it is toxicity, organism-based. More on the design: dose 30 mg/kg, route intraperitoneal. In short, it runs like this:
as §2

Series [27] has as its system Mus musculus. Nature of the series: Neurotoxicity in albino Carworth Farms No.1 mouse assessed as motor impairment at 300 mg/kg, ip after 4 hrs by rotarod test. In kind it is toxicity, organism-based. The arrangement: dose 300 mg/kg, route intraperitoneal. The note with it: in vivo. In short, it runs like this:
as §2

By ED50 is commonly meant the dose that gives a 50% effect, or the effect in half of the subjects. The TD50 is the 50% point of the dose-response relation for the toxic effect studied. Take `CCC1(C)CC(=O)NC1=O` (configuration not stated) [ETHOSUXIMIDE]: the figures for the median effective dose (ED50) in [1], in [3] and in series [5] were over 500 mg/kg, 167 mg/kg and over 500 mg/kg, respectively. Also, the TD50 at 0.25 h was 341 mg/kg in [2] and over 500 mg/kg in series [6]. For the same compound, the Time in [4], in [7] and in [8] was 0.25 h in each case.

Regarding `Cl.O=C1CN2CCC[C@H]2C(=O)N1CCc1ccccc1`, the Activity result in series [9] is recorded as “Non-toxic”; in series [10], “Non-toxic”; in [11], “Toxic”; in [12], “Toxic”; in [19], “Toxic”; in series [26], “Non-toxic”. For the same compound, the Activity result in [27] is “Non-toxic”. Also, the result in series [13], in series [14], in series [15], in [16], in series [18] and in [20] was inactive. For the same compound, the outcome in series [21], in [22] and in series [23] was inactive. Besides, the result in [17], in series [24] and in series [25] was Active.

The values are drawn from ChEMBL document CHEMBL1909525, “Synthesis and anticonvulsant activity of novel 2,6-diketopiperazine derivatives. Part 1: perhydropyrrole[1,2-a]pyrazines” (Eur J Med Chem, 2011).
